The values that follow come from ChEMBL document CHEMBL1156540, “Remarkable DNA binding affinity and potential anticancer activity of pyrrolo[2,1-c][1,4]benzodiazepine-naphthalimide conjugates linked through piperazine side-armed alkane spacers” (Bioorg Med Chem, 2008).

One assay has as its system DNA. Description: Binding affinity to calf thymus DNA assessed as helix melting temperature at 20 uM after 18 hrs by thermal denaturation assay. The conditions noted are these: Bos taurus. It counts as nucleic-acid assay. An outline of the steps:
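Calf thymus duplex DNA (100 µM in phosphate) with ligand at 20 µM (1:5 ligand/DNA molar ratio), added from concentrated DMSO stock into 10 mM sodium phosphate, 1 mM EDTA, pH 7.00. Incubated at 37 °C before melting. Absorbance followed at 260 nm while heating 1 °C/min over 40–95 °C. Tm taken from maxima of d(A260)/dT derivative plots; ΔTm relative to DNA alone.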

A further assay concerns HOP-62. Description: Cytotoxicity against human Hop62 cells by SRB assay. It counts as functional, cell-based. An outline of the steps: (§1)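 Human tumour lines given dose–response treatment, with growth or viability estimated by sulforhodamine B protein staining. IC50 is the dose giving 50% growth inhibition versus untreated controls, read from IC50 graphs. Triplicate wells; each experiment repeated three times.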
On the technique in general: The SRB assay estimates cell density from bound dye.

In the next assay the test system is SiHa. Description: Cytotoxicity against human SiHa cells by SRB assay. In kind it is functional, cell-based. In outline:
as §1

The subject of a further assay is MCF7. Kind of assay: Cytotoxicity against human MCF7 cells by SRB assay. It counts as functional, cell-based. In outline: as §1
For the next assay, the system named is ZR-75-1. Kind of assay: Cytotoxicity against human ZR751 cells by SRB assay. In kind it is functional, cell-based. An outline of the steps: as §1
A further assay has as its system PC-3. Kind of assay: Cytotoxicity against human PC3 cells by SRB assay. In kind it is functional, cell-based. An outline of the steps:
as §1

The next assay concerns COLO 205. Description: Cytotoxicity against human Colo205 cells by SRB assay. It counts as functional, cell-based. In outline:
as §1

A further assay relates to A2780. Description: Cytotoxicity against human A2780 cells by SRB assay. In kind it is functional, cell-based. An outline of the steps:
as §1

Consider `COc1cc2c(cc1OCCCN1CCN(CCCN3C(=O)c4cccc5cccc(c45)C3=O)CC1)N=C[C@@H]1CCCN1C2=O`, for which the ΔTm – broadly, the shift of the melting midpoint relative to a reference – in the assay on DNA came to 12.9 °C.

Take `COc1cc2c(cc1OCCCCN1CCN(CCN3C(=O)c4cccc5cccc(c45)C3=O)CC1)N=C[C@@H]1CCCN1C2=O`: in the assay on DNA, the ΔTm stood at 23.9 °C. In addition, the IC50 (commonly the concentration at which inhibition is half-maximal) in the assay with HOP-62 was less than 1000 nM; with SiHa, 800 nM; in the assay on MCF7 it was 500 nM; in the assay on ZR-75-1, less than 1000 nM; in the assay with PC-3, 500 nM; with COLO 205, 500 nM. This compound registered an IC50 in the assay with A2780 of 600 nM.

Consider `COc1cc2c(cc1O)N=C[C@@H]1CCCN1C2=O`, for which the ΔTm in the assay on DNA was 0.7 °C.

With `COc1cc2c(cc1OCCCN1CCN(CCN3C(=O)c4cccc5cccc(c45)C3=O)CC1)N=C[C@@H]1CCCN1C2=O`, in the assay on DNA, the ΔTm turned out to be 26.5 °C. Moreover, the 50% inhibitory concentration (IC50) in the assay with HOP-62 was less than 1000 nM; in the assay on SiHa, 700 nM; in the assay with MCF7, 500 nM; with ZR-75-1 it was less than 1000 nM; in the assay on PC-3, 500 nM; in the assay on COLO 205, 500 nM. The same compound had a 50% inhibitory concentration (IC50) in the assay with A2780 of 500 nM.

For `COc1cc2c(cc1OCCN1CCN(CCN3C(=O)c4cccc5cccc(c45)C3=O)CC1)N=C[C@@H]1CCCN1C2=O`, in the assay with DNA, the thermal shift (ΔTm) was 22.7 °C. Also, the concentration for half-maximal inhibition (IC50) in the assay with HOP-62 was 1200 nM; in the assay on SiHa, 1000 nM; in the assay on MCF7, 1400 nM; in the assay on ZR-75-1, less than 1000 nM; in the assay with PC-3, 800 nM; in the assay on COLO 205, 1600 nM. In the assay with A2780, this compound displayed a concentration for half-maximal inhibition (IC50) of 500 nM.

As to `COc1cc2c(cc1OCCCCN1CCN(CCCCN3C(=O)c4cccc5cccc(c45)C3=O)CC1)N=C[C@@H]1CCCN1C2=O`, the ΔTm in the assay with DNA worked out at 20.8 °C.

`COc1cccc2c1C(=O)c1c(O)c3c(c(O)c1C2=O)C[C@@](O)(C(=O)CO)C[C@@H]3O[C@H]1C[C@H](N)[C@H](O)[C@H](C)O1` [DOXORUBICIN] gave a half-maximal inhibitory concentration (IC50) with MCF7 of 500 nM.

In the case of `COc1cc2c(cc1OCCCOc1cc3c(cc1OC)C(=O)N1CCC[C@H]1C=N3)N=C[C@@H]1CCCN1C2=O`, in the assay with DNA, the shift in melting temperature (ΔTm) was determined as 15.1 °C.
